Reference: ChEMBL document CHEMBL1142626, “Insecticidal and mutagenic evaluation of two annonaceous acetogenins” (J Nat Prod, 2000)

Tests used:
Myzus persicae = assay: Antifeedant effect against Myzus persicae assessed as inhibition index at 100 ug/cm2 relative to control; type: functional; parameters: scale not given: the % may be the effect or the level left
How it was run: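 Choice settling test on apterous adult M. persicae: 20 boxes of 10 aphids per treatment. Settling inhibition %SI = [1 − (%aphids on treated/%aphids on control surface)] × 100.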

Salmonella typhimurium [1] = assay: Mutagenic activity in Salmonella Typhimurium TA100 assessed as number of revertants at 100 ug/plate in presence of Wistar rat S9 liver homogenate; type: toxicity, organism-based, Liver S9 fraction; conditions: salmonella enterica subsp. enterica serovar typhimurium
How it was run: (§1)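 Salmonella/microsome plate test, with or without S9 from livers of male Wistar rats (~200 g). Strain markers and spontaneous revertant counts were routinely verified. Revertants are reported as mean ± standard error of triplicate plates. Strain-specific positive controls were used, with 2-aminoanthracene for all strains when S9 was present.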

[2] = test system: Leptinotarsa decemlineata; assay: Antifeedant effect against Leptinotarsa decemlineata assessed as feeding reduction at 100 ug/cm2 relative to control; type: functional; parameters: scale not given: the % may be the effect or the level left
How it was run: (§2)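 Choice test on leaf disks using adult L. decemlineata or newly emerged fifth-instar S. littoralis larvae. Five to 10 plates per treatment, three insects each. Uneaten leaf-disk area was measured by scanner. %FR = [1 − (treatment/control consumption)] × 100 per arena. Where FR exceeded 50%, EC50 was taken from linear regression of %FR on log dose.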

[3] = test system: Leptinotarsa decemlineata; assay: Antifeedant effect against Leptinotarsa decemlineata assessed as feeding reduction; type: functional, organism-based; how it was run: as §2
Spodoptera littoralis [4] = assay: Antifeedant effect against Spodoptera littoralis L6 larvae assessed as relative consumption rate at 10 ug, po after 72 hrs; type: functional
How it was run: (§3)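 Preweighed, newly emerged S. littoralis L6 larvae (20 per experiment) were orally cannulated with 10 µg in 2 µL DMSO; controls got solvent alone. Relative consumption and growth rates were calculated at 72 h on a dry-weight basis. Log-transformed weights were analysed by ANOVA with LSD tests.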

Spodoptera littoralis [5] = assay: Antifeedant effect against Spodoptera littoralis L6 larvae assessed as relative growth rate at 10 ug, po after 72 hrs; type: functional; how it was run: as §3
[6] = test system: Leptinotarsa decemlineata; assay: Insecticidal activity against Leptinotarsa decemlineata assessed as mortality at 5 ug by hemolymph injection after 72 hrs; type: functional
How it was run: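 Adult L. decemlineata (20 beetles) were injected with 5 µg in DMSO through the metepimeron suture of the thorax. Beetles were kept on potato leaves. Symptoms and mortality were recorded up to 3 days, analysed by contingency tables and Abbott-corrected.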

Salmonella typhimurium [7] = assay: Mutagenic activity in Salmonella Typhimurium TA98 assessed as number of revertants at 0.1 ug/plate in absence of Wistar rat S9 liver homogenate; type: toxicity, organism-based; conditions: salmonella enterica subsp. enterica serovar typhimurium; how it was run: as §1
Salmonella typhimurium [8] = assay: Mutagenic activity in Salmonella Typhimurium TA98 assessed as number of revertants at 1 ug/plate in absence of Wistar rat S9 liver homogenate; type: toxicity, organism-based; conditions: salmonella enterica subsp. enterica serovar typhimurium; how it was run: as §1
Salmonella typhimurium [9] = assay: Mutagenic activity in Salmonella Typhimurium TA98 assessed as number of revertants at 10 ug/plate in absence of Wistar rat S9 liver homogenate; type: toxicity, organism-based; conditions: salmonella enterica subsp. enterica serovar typhimurium; how it was run: as §1
Salmonella typhimurium [10] = assay: Mutagenic activity in Salmonella Typhimurium TA98 assessed as number of revertants at 20 ug/plate in absence of Wistar rat S9 liver homogenate; type: toxicity, organism-based; conditions: salmonella enterica subsp. enterica serovar typhimurium
How it was run: (§4)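 Salmonella/microsome plate test (Ames) in strain TA98, with genetic markers and spontaneous revertant counts verified routinely. Run with and without S9 mix, the S9 being liver postmitochondrial supernatant from male Wistar rats of about 200 g. Doses ran from 0.01 to 100 µg/plate. Revertants are the mean of triplicate plates with standard error. Positive controls were 0.5 µg 4-nitroquinoline-N-oxide without S9 and 15 µg 2-aminoanthracene with S9.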

Salmonella typhimurium [11] = assay: Mutagenic activity in Salmonella Typhimurium TA98 assessed as number of revertants at 50 ug/plate in absence of Wistar rat S9 liver homogenate; type: toxicity, organism-based; conditions: salmonella enterica subsp. enterica serovar typhimurium; how it was run: as §4
Salmonella typhimurium [12] = assay: Mutagenic activity in Salmonella Typhimurium TA98 assessed as number of revertants at 100 ug/plate in absence of Wistar rat S9 liver homogenate; type: toxicity, organism-based; conditions: salmonella enterica subsp. enterica serovar typhimurium; how it was run: as §4
Salmonella typhimurium [13] = assay: Mutagenic activity in Salmonella Typhimurium TA98 assessed as number of revertants at 0.01 ug/plate in presence of Wistar rat S9 liver homogenate; type: toxicity, organism-based, Liver S9 fraction; conditions: salmonella enterica subsp. enterica serovar typhimurium; how it was run: as §1
Salmonella typhimurium [14] = assay: Mutagenic activity in Salmonella Typhimurium TA98 assessed as number of revertants at 0.1 ug/plate in presence of Wistar rat S9 liver homogenate; type: toxicity, organism-based, Liver S9 fraction; conditions: salmonella enterica subsp. enterica serovar typhimurium; how it was run: as §1
Salmonella typhimurium [15] = assay: Mutagenic activity in Salmonella Typhimurium TA98 assessed as number of revertants at 1 ug/plate in presence of Wistar rat S9 liver homogenate; type: toxicity, organism-based, Liver S9 fraction; conditions: salmonella enterica subsp. enterica serovar typhimurium; how it was run: as §1
Salmonella typhimurium [16] = assay: Mutagenic activity in Salmonella Typhimurium TA98 assessed as number of revertants at 10 ug/plate in presence of Wistar rat S9 liver homogenate; type: toxicity, organism-based, Liver S9 fraction; conditions: salmonella enterica subsp. enterica serovar typhimurium; how it was run: as §1
Salmonella typhimurium [17] = assay: Mutagenic activity in Salmonella Typhimurium TA98 assessed as number of revertants at 20 ug/plate in presence of Wistar rat S9 liver homogenate; type: toxicity, organism-based, Liver S9 fraction; conditions: salmonella enterica subsp. enterica serovar typhimurium; how it was run: as §4
Salmonella typhimurium [18] = assay: Mutagenic activity in Salmonella Typhimurium TA98 assessed as number of revertants at 50 ug/plate in presence of Wistar rat S9 liver homogenate; type: toxicity, organism-based, Liver S9 fraction; conditions: salmonella enterica subsp. enterica serovar typhimurium; how it was run: as §4
Salmonella typhimurium [19] = assay: Mutagenic activity in Salmonella Typhimurium TA98 assessed as number of revertants at 100 ug/plate in presence of Wistar rat S9 liver homogenate; type: toxicity, organism-based, Liver S9 fraction; conditions: salmonella enterica subsp. enterica serovar typhimurium; how it was run: as §4
Salmonella typhimurium [20] = assay: Mutagenic activity in Salmonella Typhimurium TA100 assessed as number of revertants at 0.01 ug/plate in absence of Wistar rat S9 liver homogenate; type: toxicity, organism-based; conditions: salmonella enterica subsp. enterica serovar typhimurium; how it was run: as §1
Salmonella typhimurium [21] = assay: Mutagenic activity in Salmonella Typhimurium TA100 assessed as number of revertants at 0.1 ug/plate in absence of Wistar rat S9 liver homogenate; type: toxicity, organism-based; conditions: salmonella enterica subsp. enterica serovar typhimurium; how it was run: as §1
Salmonella typhimurium [22] = assay: Mutagenic activity in Salmonella Typhimurium TA100 assessed as number of revertants at 1 ug/plate in absence of Wistar rat S9 liver homogenate; type: toxicity, organism-based; conditions: salmonella enterica subsp. enterica serovar typhimurium; how it was run: as §1
Salmonella typhimurium [23] = assay: Mutagenic activity in Salmonella Typhimurium TA100 assessed as number of revertants at 10 ug/plate in absence of Wistar rat S9 liver homogenate; type: toxicity, organism-based; conditions: salmonella enterica subsp. enterica serovar typhimurium; how it was run: as §1
Salmonella typhimurium [24] = assay: Mutagenic activity in Salmonella Typhimurium TA100 assessed as number of revertants at 20 ug/plate in absence of Wistar rat S9 liver homogenate; type: toxicity, organism-based; conditions: salmonella enterica subsp. enterica serovar typhimurium; how it was run: as §1

CCCCCCCCCCCC[C@@H](O)[C@H]1CC[C@H]([C@H](O)CCCC[C@H](O)CCCCC[C@@H](O)CC2=CC(C)OC2=O)O1 (stereo not given in full) [ANNONACIN]
Activity (Myzus persicae): <40%
Activity (Salmonella typhimurium [1]): 88
Activity [2]: 93%
EC50 [3]: 10 microg/cm2
Activity (Spodoptera littoralis [4]): 20.53 mg
Activity (Spodoptera littoralis [5]): 3.44 mg
Activity [6]: 29.68%
Activity (Salmonella typhimurium [7]): 30
Activity (Salmonella typhimurium [8]): 32
Activity (Salmonella typhimurium [9]): 34
Activity (Salmonella typhimurium [10]): 36
Activity (Salmonella typhimurium [11]): 21
Activity (Salmonella typhimurium [12]): 14
Activity (Salmonella typhimurium [13]): 36
Activity (Salmonella typhimurium [14]): 21
Activity (Salmonella typhimurium [15]): 27
Activity (Salmonella typhimurium [16]): 19
Activity (Salmonella typhimurium [17]): 26
Activity (Salmonella typhimurium [18]): 25
Activity (Salmonella typhimurium [19]): 28
Activity (Salmonella typhimurium [20]): 150
Activity (Salmonella typhimurium [21]): 142
Activity (Salmonella typhimurium [22]): 125
Activity (Salmonella typhimurium [23]): 104
Activity (Salmonella typhimurium [24]): 96
